# Hits are enriched below; roughly 2.4% of the tested compounds scored in any of these assays.
# NPY-Y2 PAM-ag – human NPY-Y2 potentiation or agonism, primary screen. cells expressing NPY-Y2, potentiator/agonist read-out. AID 1359. activation, % at 3.6 µM. hit rate 0.45% among 220,000; in the data active = activation above about 27%;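 also: cells stimulated with NPY near EC25 plus isoproterenol at EC100; 0% = vehicle plus submaximal agonist and 100% = vehicle plus saturating agonist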
# Target sequence (P49146 whole entry, looked up): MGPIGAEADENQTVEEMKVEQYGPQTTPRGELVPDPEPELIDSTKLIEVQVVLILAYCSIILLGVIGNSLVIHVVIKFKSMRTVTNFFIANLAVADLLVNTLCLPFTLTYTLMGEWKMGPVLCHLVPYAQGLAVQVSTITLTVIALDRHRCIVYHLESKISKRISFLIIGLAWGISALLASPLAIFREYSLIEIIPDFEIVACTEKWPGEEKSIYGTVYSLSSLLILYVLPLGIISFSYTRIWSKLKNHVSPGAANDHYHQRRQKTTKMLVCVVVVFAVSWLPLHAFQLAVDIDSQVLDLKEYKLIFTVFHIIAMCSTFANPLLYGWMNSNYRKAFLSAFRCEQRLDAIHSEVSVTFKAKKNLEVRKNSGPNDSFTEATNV
# S1P4 ag – agonists of human S1P4 receptor; O95977; S1P4-expressing cell line, agonist reporter assay; activation, % at 4.98 µM; hit rate 0.35% among 220,000; in the data active = activation above about 11%;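 also: 0% = DMSO vehicle and 100% = reference agonist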
# NPY-Y1 antag – blocks the human neuropeptide Y Y1 receptor; P25929; HEK293-CNG Y1 cells, membrane potential fluorescence; NPY at EC95, then isoproterenol; inhibition, % at 3.6 µM; hit rate 1% among 200,000; AID 1040;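 active = inhibition above the campaign mean inhibition of all tested compounds plus 3 SD, cut at about 20% in these data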;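 also: 0% = DMSO wells given NPY plus isoproterenol and 100% = isoproterenol alone without NPY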
#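 Assay system: HEK293 cells with Y1 receptor plus CNG channel | Probe or stimulus: NPY (25 nM), isoproterenol (1 µM), Ro 20-1724 (25 µM) | Timing: Compound incubation 1 h at room temperature, readout 45 min post-stimulation | Measured by: Membrane-potential fluorescent dye readout | Benchmarks: High control isoproterenol alone, low control NPY with isoproterenol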
# NPY-Y1 PAM-ag – potentiates or activates human NPY-Y1 receptor. NPY-Y1 expressing cells, potentiator/agonist activation. activation, % at 3.6 µM. hit rate 0.37% among 220,000; in the data active = activation above about 33%, passing the limit was not always enough;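 also: cells stimulated with NPY at EC10 then isoproterenol at EC100; 0% = low agonist plus stimulus and 100% = saturating agonist plus stimulus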
# NPY Y2 blocker – antagonists of human neuropeptide Y receptor Y2. P49146. NPY-Y2 expressing cells, antagonist mode. inhibition, % at 2.7 µM. hit rate 0.99% among 140,000; in the data active = inhibition above about 17%;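 also: 0% = vehicle with agonist challenge and 100% = reference antagonist with challenge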
# S1P4 antag – blocks the human S1P4 receptor. inhibition, % at 4.98 µM. O95977. S1P4-expressing cells, antagonist mode, reporter read-out. hit rate 0.26% among 220,000; in the data active = inhibition above about 29%;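 also: 0% = wells stimulated with agonist and 100% = vehicle wells without agonist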
# NPY-Y1 pot conf – human NPY-Y1 potentiation or agonism, confirmation | shares compounds with NPY-Y1 PAM-ag | cell-based NPY-Y1 potentiator/agonist assay | hit rate 20% among 280 | AID 1546 | activation, % at 3.6 µM; in the data active = activation above about 45%;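 also: cells challenged with NPY at its EC10 plus isoproterenol stimulus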
# NPY-Y2 counter – NPY-Y2 potentiation or agonism as NPY-Y1 counter-screen | HEK293-CNG cells, membrane-potential fluorescence (FLIPR), 1536-well | activation, % at 3.6 µM | hit rate 20% among 280 | shares compounds with NPY-Y1 PAM-ag; in the data active = activation above about 33%
# NPY-Y1 agonist – counter-screen for NPY-Y1 potentiators: agonists of human NPY-Y1; activation, % at 3.6 µM; AID 1697; HEK293 Y1-CNGC, membrane potential fluorescence, agonist mode; hit rate 50% among 280; shares compounds with NPY-Y1 PAM-ag;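 active = percent activation above the mean of DMSO-only control wells plus 3 SD of those wells, cut at about 18% in these data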;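 also: cells challenged with isoproterenol plus Ro 20-1724 with no NPY in test wells; Y1 agonism lowers isoproterenol-driven cAMP and reduces probe fluorescence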
# NPY-Y2 ag – counter-screen for NPY-Y1 potentiators or agonists: agonists of NPY-Y2 | shares compounds with NPY-Y1 PAM-ag | HEK293 Y2-CNGC, membrane potential fluorescence, agonist mode | activation, % at 3.6 µM | hit rate 67% among 280;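 active = activation above the solvent-only control wells' mean plus 3 SD, cut at about 11% in these data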;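 also: 0% = DMSO with isoproterenol and 100% = 40 nM NPY maximal response; agonism lowers cAMP so well fluorescence drops in active wells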
# CNGC counter – CNG channel inhibition, counter-screen for NPY-Y1 potentiators; inhibition, % at 3.6 µM; HEK293-CNG parental, isoproterenol cAMP, membrane potential fluorescence; AID 1704; shares compounds with NPY-Y1 PAM-ag; hit rate 42% among 280;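 active = inhibition above the mean of stimulated solvent-only control wells plus 3 SD, cut at about 22% in these data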;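 also: 0% = isoproterenol-stimulated DMSO wells and 100% = unstimulated DMSO wells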
# * marks the source's active call; other numbers are inactive results; · = not tested or not shown.
SMILES,NPY-Y2 PAM-ag,S1P4 ag,NPY-Y1 antag,NPY-Y1 PAM-ag,NPY Y2 blocker,S1P4 antag,NPY-Y1 pot conf,NPY-Y2 counter,NPY-Y1 agonist,NPY-Y2 ag,CNGC counter
CCOC(=O)C1=C(C)C2C3C(=O)N(c4cc(C)ccc4C)C(=O)C3C1(C)C1C(=O)N(c3cc(C)ccc3C)C(=O)C21 (configuration not stated),8,0,0,44*,-3,-8,17,9,16,8,10
Cc1nn(C2CCS(=O)(=O)C2)c(Cl)c1/C=C/C(=O)OCC(=O)c1cc(C)n(-c2ccc(F)cc2)c1C (configuration not stated),1,-1,-1,-19,3,-17,·,·,·,·,·
COC(=O)c1ccc(/C=N/Nc2nc(N3CCCCC3)nc(N3CCCCC3)n2)cc1,-13,2,4,72*,·,-7,-21,-15,-27,-16,-13
O=C1CCCC2=C1C(c1cccc(O)c1)C1=C(N2)c2ccccc2C1=O (configuration not stated),-6,1,0,20,·,-3,·,·,·,·,·
CCn1ncc(Br)c1C(=O)Nc1ccc(F)c([N+](=O)[O-])c1,20,0,-12,45*,-1,16,40,39*,40*,27*,36*
CCOc1cc(/C=N/NC(N)=O)cc(Br)c1OCC(=O)Nc1ccccc1C,-29,-1,18,-42,17,6,·,·,·,·,·
[O-]/C(=C(\C(=S)Nc1ccc(SC(F)F)cc1)[n+]1ccccc1)c1ccc(Cl)cc1Cl,21,2,-7,37*,·,-14,48*,26,36*,31*,47*
Cc1ccc(Cn2ccc(=O)c(Cc3c(Cl)cccc3Cl)c2C)cc1,2,3,9,3,11,-25,·,·,·,·,·
O=C(O)c1ccc(/C=C/c2nc3sc4c(c3c(=O)[nH]2)CCC4)cc1,-2,1,4,-20,·,-6,·,·,·,·,·
COc1ccc(CCNC(=O)c2cc(-c3ccccc3OC)on2)cc1OC,-4,-1,8,-35,10,6,·,·,·,·,·
COC(=O)CNC(=O)CN1C(=O)N(c2cccc(Cl)c2)C(N(O)C(=O)Nc2cccc(Cl)c2)C1(C)C (configuration not stated),10,-2,-9,49*,-4,2,46*,29,32*,31*,32*
Cc1c(C#N)c(NC(=O)CCl)n(Cc2cccs2)c1C,-9,2,5,-9,·,1,·,·,·,·,·
Cc1cc(C)cc(NC(=S)/C(=C(\[O-])c2ccc(Cl)cc2Cl)[n+]2ccccc2)c1,-8,2,16,-22,·,4,·,·,·,·,·
Cc1cccc(OCCCN2C(=O)C(=O)c3cc(C)ccc32)c1,-24,0,10,0,·,-12,·,·,·,·,·
O=C(Nc1ccc2c(c1)ncn2-c1ccccc1)c1ccco1,1,2,1,-18,1,4,·,·,·,·,·
CCc1cccc2c(/C=N/NC(=O)c3cccc(S(=O)(=O)Nc4ccccc4Cl)c3)c[nH]c12,-2,1,-9,46*,-2,-2,33,27,31*,19*,26*
O=C1C2CC=CCC2C(=O)N1Cc1nnc(-c2ccccc2Br)o1 (configuration not stated),-2,0,·,-5,·,-2,·,·,·,·,·
CC(=O)Oc1cc2c3c(c1)/C(=C1/SC(=S)NC1=O)C(=O)N3C(C)(C)C=C2C,23,-1,·,51*,·,-12,42,40*,37*,43*,40*
S=c1[nH]nc(-c2ccc(Cl)cc2)n1CCCN1CCOCC1,3,1,3,1,·,-15,·,·,·,·,·
Cn1c(=O)[nH]c(=O)c2c1nc(N1CCCCC1)n2CCSc1nc2ccccc2o1,7,1,1,40*,0,3,-3,2,1,9,3
O=C(Nc1ccncc1)c1ccc2c(c1)C(=O)N(C1CCCCC1)C2=O,1,0,-1,45*,2,-16,2,17,18*,5,2
NNC(=O)C(Cc1c[nH]c2ccccc12)NC(=O)c1ccccc1 (configuration not stated),2,1,·,18,·,2,·,·,·,·,·
N#Cc1c(-c2ccccc2)c(-c2ccccc2)nn(CC(=O)NNC(=O)Nc2ccc(Cl)c(Cl)c2)c1=O,5,0,-10,38*,-1,-13,43,28,34*,32*,32*
Cc1ccc(CN2CCN(Cc3cnc(C)[nH]3)CC2CCO)cc1 (configuration not stated),-13,1,5,-16,·,7,·,·,·,·,·
O=C(CN1c2ccccc2Sc2ccccc21)N/N=C/c1ccc(Cl)cc1Cl,-25,-1,·,18,·,-6,·,·,·,·,·
SMILES,NPY-Y2 PAM-ag,S1P4 ag,NPY-Y1 antag,NPY-Y1 PAM-ag,NPY Y2 blocker,S1P4 antag,NPY-Y1 pot conf,NPY-Y2 counter,NPY-Y1 agonist,NPY-Y2 ag,CNGC counter
COCc1cc(C)nc(SCC[N+](C)(C)CC(=O)Nc2cccc(C(F)(F)F)c2)c1C#N,-6,0,-4,54*,·,-4,22,12,16,6,4
O=C(CN1c2ccccc2Sc2ccccc21)NNC(=S)Nc1ccc(Cl)cc1Cl,31,-1,-16,68*,-5,-7,38,37*,16,46*,27*
CCOC(=O)c1cnc2c(C)cccc2c1Nc1cccc(C(=O)O)c1,-15,2,·,10,·,-26,·,·,·,·,·
O=C(c1ccccc1)N1CCN(c2n[nH]c(=O)[nH]c2=O)CC1,9,3,6,45*,·,-1,0,0,-4,-3,-3
Cc1cc(OC(=O)c2ccco2)c2c(C)cc(=O)oc2c1,-11,0,2,-28,3,-10,·,·,·,·,·
Nc1cccc(NP(=O)(c2ccccc2)c2ccccc2)c1,-7,1,·,9,·,9,·,·,·,·,·
CCOC(=O)N1CCN(C(=O)/C(=C/c2cccs2)NC(=O)c2cccs2)CC1,2,0,-1,43*,·,8,3,-1,-6,-5,-6
Cc1cccc(C)c1NC(=O)N1CCN(c2nc3ccccc3s2)CC1,3,2,-5,-2,3,-15,·,·,·,·,·
Cc1csc(NC(=O)CSc2nnc(-c3ccoc3C)n2C(C)c2ccccc2)n1 (configuration not stated),27,1,·,24,·,5,·,·,·,·,·
COC(=O)c1ccc(NC(=O)CN(c2ccc(OC)cc2)S(C)(=O)=O)cc1,9,-2,-7,43*,-5,22,30,16,41*,33*,32*

# Source: PubChem
